For 15 compounds, Activity and IC50 results are on record in ChEMBL document CHEMBL1143992, “Trypanosoma cruzi: activities of lapachol and alpha- and beta-lapachone derivatives against epimastigote and trypomastigote forms” (Bioorg Med Chem, 2008).

The subject of test [1] is Trypanosoma cruzi. The experiment in a line: Antitrypanosomal activity against Trypanosoma cruzi MF assessed as trypomastigote viability at 24.7 uM by MTT assay relative to control. On the technique in general: Formazan colour is commonly taken as a measure of viable cells.
The test system of test [2] is Trypanosoma cruzi. The experiment in a line: Effect on oxygen redox cycling in Trypanosoma cruzi Tulahuen assessed as oxygen consumption per mg of protein relative to control. The class given is functional. Also on record: concentration or dose not given beside the values. In outline: (§1)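 Tulahuen epimastigotes were harvested on day 4 or 5 (500g, 10 min), washed and resuspended in 0.05 M sodium phosphate buffer pH 7.4 (0.107 M NaCl, 0.05 M KH2PO4). Respiration was measured polarographically with a Clark electrode as nanoatoms-gram O/min/mg protein, as % of control. Redox cycling was measured with 20 mM KCN, as % of KCN control. Values are means of three experiments.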

Test [3] has as its system Trypanosoma cruzi. The experiment in a line: Effect on oxygen uptake per mg of protein in Trypanosoma cruzi Tulahuen epimastigotes relative to control. The class given is functional. Also on record: concentration or dose not given beside the values. In outline:
as §1

Test [4] has as its system Trypanosoma cruzi. In words: Growth inhibition of Trypanosoma cruzi Tulahuen epimastigotes assessed as drug level causing decrease in growth constant. It counts as functional, organism-based. In outline:
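Tulahuen epimastigotes were seeded at 3 × 10^6/mL in Diamond's medium with 4 µM hemin, 5% FBS and penicillin/streptomycin at 28 °C. Drugs were added in DMSO (1% final) at several concentrations, in triplicate. Growth was followed daily for 10 days by nephelometry and fitted to first-order kinetics to give the growth constant k. ICk50 is the concentration lowering k by 50%.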

In test [5] the test system is Trypanosoma cruzi. The experiment in a line: Antitrypanosomal activity against Trypanosoma cruzi MF assessed as trypomastigote viability at 24.5 uM by MTT assay relative to control.
Test [6] concerns Trypanosoma cruzi. In words: Antitrypanosomal activity against Trypanosoma cruzi MF assessed as viability at 3.75 uM by MTT assay relative to control.
Test [7] has as its system Trypanosoma cruzi. The experiment in a line: Antitrypanosomal activity against Trypanosoma cruzi MF assessed as trypomastigote viability at 31.3 uM by MTT assay relative to control.
Test [8] deals with Trypanosoma cruzi. In words: Antitrypanosomal activity against Trypanosoma cruzi MF assessed as trypomastigote viability at 22.2 uM by MTT assay relative to control.
In test [9] the test system is Trypanosoma cruzi. The experiment in a line: Antitrypanosomal activity against Trypanosoma cruzi MF assessed as trypomastigote viability at 20.1 uM by MTT assay relative to control.
Test [10] concerns Trypanosoma cruzi. The experiment in a line: Antitrypanosomal activity against Trypanosoma cruzi MF assessed as trypomastigote viability at 1.93 uM by MTT assay relative to control.
The subject of test [11] is Trypanosoma cruzi. In words: Antitrypanosomal activity against Trypanosoma cruzi MF assessed as trypomastigote viability at >100 uM by MTT assay relative to control.
In test [12] the test system is Trypanosoma cruzi. In words: Antitrypanosomal activity against Trypanosoma cruzi MF assessed as trypomastigote viability at 38.1 uM by MTT assay relative to control.
Test [13] concerns Trypanosoma cruzi. The experiment in a line: Antitrypanosomal activity against Trypanosoma cruzi MF assessed as trypomastigote viability at 0.19 uM by MTT assay relative to control.

A word on the IC50: it is the concentration needed to halve the response being measured.

Regarding `CC1(C)CCC2=C(O1)c1ccccc1C(=O)C2=O` [LAPACHONE], the figures for the Activity with Trypanosoma cruzi [1], in the test on Trypanosoma cruzi [2] and in the test on Trypanosoma cruzi [3] were 2.9%, 100% and 107.5%, respectively. In addition, the half-inhibitory concentration (IC50) in the test on Trypanosoma cruzi [4] worked out at 24.7 µM.

In the case of `CC1CS(=O)(=O)CCN1/N=C/c1ccc([N+](=O)[O-])o1` (stereo not given) [NIFURTIMOX], the Activity in the test on Trypanosoma cruzi [2] is 113%; with Trypanosoma cruzi [3] it was 120.4%. The concentration for half-maximal inhibition (IC50) in the test on Trypanosoma cruzi [4] is 9.5 µM.

As for `CC1CCC2=C(O1)C(=O)c1ccccc1C2=O` (stereo not given), the Activity with Trypanosoma cruzi [2] is given as 173%; in the test on Trypanosoma cruzi [3], 138.8%; in the test on Trypanosoma cruzi [5], 15.6%. Moreover, the IC50 in the test on Trypanosoma cruzi [4] was determined as 24.5 µM.

As for `CC1CC(c2ccccc2)C2=C(O1)C(=O)c1ccccc1C2=O` (stereo not given), the Activity with Trypanosoma cruzi [2] was 96%; with Trypanosoma cruzi [3] it was 95.4%. Also, the IC50 in the test with Trypanosoma cruzi [4] was determined as 26.2 µM.

`CC1(C)OC2=C(CC1O)C(=O)C(=O)c1ccccc12` (stereo not given): the Activity is listed as 100% with Trypanosoma cruzi [2], 96.8% with Trypanosoma cruzi [3] and 30.4% in the test with Trypanosoma cruzi [6]. Also, the IC50 in the test on Trypanosoma cruzi [4] worked out at 3.75 µM.

For `CC(=O)CCC1=C(O)C(=O)c2ccccc2C1=O`, the Activity in the test on Trypanosoma cruzi [2] is listed as 100%; with Trypanosoma cruzi [3], 100.6%. The IC50 in the test with Trypanosoma cruzi [4] was found to be 35.2 µM.

As for `CC(C)=CCC1=C(O)C(=O)c2ccccc2C1=O` [LAPACHOL], the Activity was 82% in the test on Trypanosoma cruzi [2], 51.8% in the test on Trypanosoma cruzi [3] and 41.7% in the test on Trypanosoma cruzi [7]. Further, the concentration for half-maximal inhibition (IC50) with Trypanosoma cruzi [4] worked out at 31.3 µM.

For the compound `CC(=O)OC1CC(C)(C)OC2=C1C(=O)c1ccccc1C2=O` (stereo not given), the Activity in the test on Trypanosoma cruzi [2] turned out to be 168%; with Trypanosoma cruzi [3], 135.5%; in the test with Trypanosoma cruzi [8], 32.9%. For the same compound, in the test on Trypanosoma cruzi [4], the IC50 came to 22.2 µM.

For the compound `CC1(C)C=CC2=C(O1)C(=O)c1ncccc1C2=O`, the Activity with Trypanosoma cruzi [2] stood at 254%; in the test on Trypanosoma cruzi [3] it was 243.3%; in the test on Trypanosoma cruzi [9] it was 44.8%. Besides, the half-maximal inhibitory concentration (IC50) with Trypanosoma cruzi [4] amounted to 20.1 µM.

On to `CC1CCC2=C(O1)c1ccccc1C(=O)C2=O` (stereo not given), for which the Activity in the test with Trypanosoma cruzi [10] is 40.3%; in the test on Trypanosoma cruzi [2], 100%; with Trypanosoma cruzi [3] it was 100.6%. Further, the half-inhibitory concentration (IC50) with Trypanosoma cruzi [4] came out at 1.93 µM.

On to `CC(C)(O)CCC1=C(O)C(=O)c2ccccc2C1=O`, for which the Activity in the test with Trypanosoma cruzi [2] is listed as 109%; in the test on Trypanosoma cruzi [3] it was 125%; in the test on Trypanosoma cruzi [11], 112.6%. Also, the IC50 with Trypanosoma cruzi [4] was > 100 µM.

For the compound `COc1cccc2c1C(=O)C1=C(C=CC(C)(C)O1)C2=O`, the Activity in the test with Trypanosoma cruzi [2] is recorded as 100%; in the test on Trypanosoma cruzi [12] it was 26.7%; in the test on Trypanosoma cruzi [3] it was 100.2%. Moreover, the IC50 in the test on Trypanosoma cruzi [4] is 38.1 µM.

As for `CC1(C)CC(O)C2=C(O1)C(=O)c1ncccc1C2=O` (stereo not given), the Activity with Trypanosoma cruzi [2] is listed as 55%; with Trypanosoma cruzi [13], 8.8%; in the test with Trypanosoma cruzi [3], 33.2%. In the test on Trypanosoma cruzi [4], the 50% inhibitory concentration (IC50) was 0.19 µM.

Take `O=C(Cn1ccnc1[N+](=O)[O-])NCc1ccccc1` [BENZNIDAZOLE]: the results for the Activity with Trypanosoma cruzi [2] and with Trypanosoma cruzi [3] were 82% and 57.8%, respectively. Besides, the IC50 with Trypanosoma cruzi [4] stood at 20.6 µM.

As to `CC(=O)CC1CCC2=C(O1)C(=O)c1ccccc1C2=O` (stereo not given), the Activity in the test on Trypanosoma cruzi [2] was determined as 168%; in the test with Trypanosoma cruzi [3], 142.5%. Also, the IC50 in the test with Trypanosoma cruzi [4] was 36.3 µM.
